High-throughput results deposited in PubChem BioAssay by Sanford-Burnham Center for Chemical Genomics.
A selection: hits, their analogues and other compounds. The true share with any hit is near 1.9%.
APJ antagonist: APJ receptor antagonism | P35414 | CHO-K1 APJ beta-arrestin complementation, luminescence | inhibition, % at 20 µM | actives 0.32% (n = 330,000) | AID 2521;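 active = inhibition above about 40% at 20 µM, limit read from the data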;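 note: cells challenged with 10 nM apelin-13 agonist together with compound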
CXCR6 inh: blocks human CXCR6 beta-arrestin recruitment | CHO-K1 PathHunter CXCR6 beta-arrestin, luminescence | inhibition, % at 20 µM | actives 0.36% (n = 360,000) | AID 602244; in the data active = inhibition above about 34%, passing the limit was not always enough;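 note: antagonist mode with CXCL16 agonist at 10 nM final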
Target sequence (O00574 whole entry, looked up): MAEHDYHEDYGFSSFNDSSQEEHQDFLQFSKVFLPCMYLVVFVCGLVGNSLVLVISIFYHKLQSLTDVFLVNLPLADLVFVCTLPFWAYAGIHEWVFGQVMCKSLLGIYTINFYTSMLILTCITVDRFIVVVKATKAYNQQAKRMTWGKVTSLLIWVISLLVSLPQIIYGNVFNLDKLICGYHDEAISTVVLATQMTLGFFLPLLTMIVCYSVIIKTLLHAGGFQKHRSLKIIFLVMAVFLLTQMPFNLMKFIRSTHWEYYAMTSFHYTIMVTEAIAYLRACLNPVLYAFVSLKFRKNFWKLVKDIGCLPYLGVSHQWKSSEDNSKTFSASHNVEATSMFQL
EBI2 antag: EBI2 (human) antagonism | EBI2 beta-arrestin recruitment, luminescence, 7a,25-OHC stimulated | inhibition, % at 5 µM | actives 0.81% (n = 360,000); in the data active = inhibition above about 38%;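 note: enzyme fragment complementation signal reports receptor beta-arrestin coupling in cells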
TAG inh: reduces triacylglycerol accumulation in H9c2 cells. Nile Red lipid (TAG) fluorescence; cells loaded with 200 µM oleic acid. inhibition, % at 12.5 µM. actives 0.66% (n = 230,000). AID 651582;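 active = pattern-corrected inhibition of lipid staining of at least 50% with the nuclear-stain viability signal not falling by more than 50%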
APJ ag: agonists of human APJ apelin receptor; P35414; CHO-K1 APJ PathHunter beta-arrestin, luminescence; 0% DMSO wells, 100% apelin; activation, % at 20 µM; actives 0.11% (n = 330,000); AID 2520;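 active = activation more than six SD over the plate average, tested at 20 µM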
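Test system: CHO-K1 APJ beta-arrestin complementation cell line. Amount: cell density 1000 per well. Controls: DMSO negative, 10 nM Apelin-13 positive. Signal: luminescent beta-gal fragment complementation, chemiluminescent substrate. Read-out basis: agonist-driven arrestin binding to APJ. Timing: compound stimulation 90 min at 25 °C, detection 60 min.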
CCR6 antagonist: antagonists of human CCR6 receptor; P51684; CHO-K1 CCR6 PathHunter beta-arrestin, luminescence, CCL20-stimulated; inhibition, % at 20 µM; actives 0.49% (n = 340,000); AID 493098;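 active = compounds whose inhibition of the agonist-driven luminescence signal at 20 µM reaches about 50%, limit read from the data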;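 note: cells stimulated with CCL20 at 14 nM final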
EBI2 antag conf: EBI2 (human) antagonism, single concentration confirmation; actives 29% (n = 2,400); EBI2 beta-arrestin luminescence, 7a,25-OHC antagonism; AID 651997; inhibition, % at 5 µM; shares compounds with EBI2 antag;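 active = inhibition of at least 50%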
EBI2 ag: activates EBI2, counter-screen for EBI2 antagonists; shares compounds with EBI2 antag; EBI2-expressing cells, agonist mode, luminescence, 60 min; 0% vehicle, 100% 7α,25-dihydroxycholesterol control; activation, % at 5 µM; 2,400 tested, under 10 active;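 active = activation of at least 50%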
bGal cs: inhibits E. coli beta-galactosidase, counter-screen for EBI2 antagonists | shares compounds with EBI2 antag | purified beta-galactosidase, luminescent Galacton Star, 15 min | AID 652176 | actives 1% (n = 2,400) | inhibition, % at 5 µM;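 active = replicate-average signal at least 3 plate SD below neutral wells, shown as high inhibition, flagging enzyme-inhibiting false positives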;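 note: higher means stronger loss of beta-gal luminescence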
Hits are given with their value.

Screening CC(NCCS(=O)(=O)c1ccc(Cl)cc1)c1cccc(Cl)c1 (centres undefined) returned APJ antagonist inactive, CXCR6 inh inactive, EBI2 antag 73.5, APJ ag inactive, CCR6 antagonist inactive, EBI2 antag conf inactive, EBI2 ag inactive and bGal cs inactive.
Screening Cc1ccc(/C=C/C(=O)Nc2ccc(O)c3c(=O)cc(-c4ccccc4Cl)oc23)cc1 returned APJ antagonist inactive, CXCR6 inh inactive, EBI2 antag 44, TAG inh inactive, APJ ag inactive, CCR6 antagonist inactive, EBI2 antag conf inactive, EBI2 ag inactive and bGal cs inactive.
For CCCCc1ccc(NC(=O)CSc2nc(=O)n(CCN(CC)CC)c3c2CCCC3)cc1 the results were APJ antagonist inactive, CXCR6 inh inactive, EBI2 antag 51, TAG inh inactive, APJ ag inactive, CCR6 antagonist inactive, EBI2 antag conf inactive, EBI2 ag inactive and bGal cs inactive.
COc1cc2nc(CN3CCN(S(=O)(=O)c4ccc(C)c(C)c4)CC3)[nH]c(=O)c2cc1OC was read as APJ antagonist inactive, CXCR6 inh inactive, EBI2 antag 46.9, TAG inh inactive, APJ ag inactive, CCR6 antagonist inactive, EBI2 antag conf inactive, EBI2 ag inactive and bGal cs inactive.
For C=CCc1cccc(/C=N/NC(=O)CCCNc2ccc(C)cc2)c1O the results were CXCR6 inh inactive, EBI2 antag inactive, TAG inh inactive and CCR6 antagonist inactive.
CCN1C(=O)/C(=C2\SC(=S)N(c3c(C)n(C)n(-c4ccccc4)c3=O)C2=O)c2ccccc21 was read as APJ antagonist inactive, CXCR6 inh inactive, EBI2 antag inactive, APJ ag inactive and CCR6 antagonist inactive.
`CC(NS(=O)(=O)c1cc2c3c(c1)CCC(=O)N3CCC2)c1ccccc1` (centres undefined) gave APJ antagonist inactive, CXCR6 inh inactive, EBI2 antag inactive, TAG inh inactive, APJ ag inactive and CCR6 antagonist inactive.
For CCC(C)Sc1cc(-c2nc3ccc(C)cn3c2NCc2ccccc2)ccc1OC (centres undefined) the results were CXCR6 inh inactive, EBI2 antag inactive, TAG inh inactive and CCR6 antagonist inactive.
Screening COc1ccc(N(CC(=O)NCCSc2ccccc2)S(=O)(=O)c2ccccc2)cc1 returned APJ antagonist inactive, CXCR6 inh inactive, EBI2 antag 88.2, TAG inh inactive, APJ ag inactive, CCR6 antagonist inactive, EBI2 antag conf 59.5, EBI2 ag inactive and bGal cs inactive.
`Cc1ccc(C)c(N2CCN(C(=O)c3ccc4nsnc4c3)CC2)c1` gave APJ antagonist inactive, CXCR6 inh inactive, EBI2 antag 47.1, APJ ag inactive, CCR6 antagonist inactive, EBI2 antag conf inactive, EBI2 ag inactive and bGal cs inactive.
Screening O=C1NC[C@@H](CCCCN2CCN(CCC3CCCCC3)C(=O)C2=O)N(CCC2CCCCC2)C1=O returned CXCR6 inh inactive and EBI2 antag inactive.
CC(=O)Nc1ccc(C(=O)OCC(=O)c2ccc(C)c([N+](=O)[O-])c2)cc1 was read as APJ antagonist inactive, CXCR6 inh inactive, EBI2 antag inactive, APJ ag inactive and CCR6 antagonist inactive.
O=C(CSc1n[nH]c(=O)[nH]c1=O)Nc1ccc(C(=O)O)cc1 was read as APJ antagonist inactive, CXCR6 inh inactive, EBI2 antag 49, TAG inh inactive, APJ ag inactive, CCR6 antagonist inactive, EBI2 antag conf inactive, EBI2 ag inactive and bGal cs inactive.
O=C(Nc1cccc(C(F)(F)F)c1)N1CCC(c2nc(-c3ccc(F)cc3)no2)CC1 was read as APJ antagonist inactive, CXCR6 inh inactive, EBI2 antag 42.5, APJ ag inactive, CCR6 antagonist inactive, EBI2 antag conf inactive, EBI2 ag inactive and bGal cs inactive.
For COc1cccc(C(=O)c2c(-c3ccccc3)ncc3cc(OC)c(OC)cc23)c1 the results were CXCR6 inh inactive, EBI2 antag 85, TAG inh inactive, CCR6 antagonist inactive, EBI2 antag conf 56, EBI2 ag inactive and bGal cs inactive.
For CCCSc1ccc(-c2nn(-c3ccccc3)cc2/C=C(/C#N)C(=O)N2CCOCC2)cc1 the results were APJ antagonist inactive, CXCR6 inh inactive, EBI2 antag 50.2, APJ ag inactive, CCR6 antagonist inactive, EBI2 antag conf inactive, EBI2 ag inactive and bGal cs inactive.
For CC(C)c1ccc(C(C)NCCS(=O)(=O)c2ccc(Br)cc2)cc1 (centres undefined) the results were APJ antagonist inactive, CXCR6 inh inactive, EBI2 antag 77.7, TAG inh inactive, APJ ag inactive, CCR6 antagonist inactive, EBI2 antag conf 61.2, EBI2 ag inactive and bGal cs inactive.
For O=C(NCc1ccc(F)cc1)Nc1cccc(Cl)c1 the results were APJ antagonist inactive, CXCR6 inh inactive, EBI2 antag inactive, TAG inh inactive, APJ ag inactive and CCR6 antagonist inactive.
`CCSC1=N/C(=C\c2ccc(C(=O)O)cc2)C(=O)S1` gave APJ antagonist inactive, CXCR6 inh inactive, EBI2 antag inactive, TAG inh inactive, APJ ag inactive and CCR6 antagonist inactive.
For N#Cc1ccc(/C=N/NC(=S)Nc2ccc(S(=O)(=O)N3CCOCC3)cc2)cc1 the results were APJ antagonist inactive, CXCR6 inh inactive, EBI2 antag 53.6, TAG inh inactive, APJ ag inactive, CCR6 antagonist inactive, EBI2 antag conf inactive, EBI2 ag inactive and bGal cs inactive.
Screening Cc1cccc2c1-c1sc(C(=O)N3CCCCC3)cc1CO2 returned APJ antagonist inactive, CXCR6 inh inactive, EBI2 antag 78, TAG inh inactive, APJ ag inactive, CCR6 antagonist inactive, EBI2 antag conf 71, EBI2 ag inactive and bGal cs inactive.
`CC(C)(C)C(=O)N1CCN(c2ccc3c(c2)C2CC3CCN2C(=O)OCc2ccccc2)CC1` (centres undefined) gave CXCR6 inh inactive and EBI2 antag inactive.
Screening C[C@@H]1CN([C@@H](C)CO)C(=O)c2cc(C#Cc3ccccc3)cnc2O[C@@H]1CN(C)Cc1ccccn1 returned CXCR6 inh inactive, EBI2 antag inactive and TAG inh inactive.
For O=C(COc1ccc(Br)cc1)Nc1ccc(N2CCOCC2)cc1N1CCOCC1 the results were APJ antagonist inactive, CXCR6 inh inactive, EBI2 antag inactive, TAG inh inactive, APJ ag inactive and CCR6 antagonist inactive.
